ChEMBL document CHEMBL1154155, “Novel 2,4,5-trisubstituted oxazole derivatives: synthesis and antiproliferative activity” (Eur J Med Chem, 2009)

Tested on: A-431
Test: Antiproliferative activity against human A431 cells after 48 hrs by MTT assay
Format: functional, cell-based
Conditions: A-431, 48 h
In short: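 Cells in complete medium seeded into 96-well plates, preincubated 24 h at 37 °C, 5% CO₂ before cytotoxicity assessment; absorbance read at 570 nm on plate reader.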

Question: How did the IC50 turn out when `O=c1[nH]cc(F)c(=O)[nH]1` [FLUOROURACIL] was run?
Answer: 18 nM
